# Shown are actives, neighbours in structure and some others; about 4.9% of the full set was active somewhere.
# RAM inhibit: inhibitors of the yeast RAM network, primary screen, dse1pr::URA3 reporter, 5-FOA selection; S. cerevisiae dse1pr::URA3 reporter, 5-FOA growth OD615, 2 d; analog-sensitive cbk1-as2 kinase mutant strain; 190,000 tested, 1.8% active; inhibition, % at 50 µM;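 active = inhibition above a set limit, 3 SD over mean compound inhibition, cut at about 8.4% in these data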;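 note: 0% = DMSO-only wells with no growth and 100% = 10 µM 1-NA-PP1 full growth; inhibition rescues growth on 5-FOA so higher OD means more RAM inhibition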
# NPY-Y1 antag: NPY-Y1 receptor antagonists, primary screen, cell-based. inhibition, % at 3.6 µM. HEK293-CNG Y1 cells, membrane potential fluorescence; NPY at EC95, then isoproterenol. AID 1040, 2008. Neuropeptide Y receptor type 1 (Homo sapiens), P25929. 200,000 tested, 1% active;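 active = inhibition above the campaign mean inhibition of all tested compounds plus 3 SD, cut at about 20% in these data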;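 note: 0% = DMSO wells given NPY plus isoproterenol and 100% = isoproterenol alone without NPY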
# Target sequence (P25929 whole entry, looked up): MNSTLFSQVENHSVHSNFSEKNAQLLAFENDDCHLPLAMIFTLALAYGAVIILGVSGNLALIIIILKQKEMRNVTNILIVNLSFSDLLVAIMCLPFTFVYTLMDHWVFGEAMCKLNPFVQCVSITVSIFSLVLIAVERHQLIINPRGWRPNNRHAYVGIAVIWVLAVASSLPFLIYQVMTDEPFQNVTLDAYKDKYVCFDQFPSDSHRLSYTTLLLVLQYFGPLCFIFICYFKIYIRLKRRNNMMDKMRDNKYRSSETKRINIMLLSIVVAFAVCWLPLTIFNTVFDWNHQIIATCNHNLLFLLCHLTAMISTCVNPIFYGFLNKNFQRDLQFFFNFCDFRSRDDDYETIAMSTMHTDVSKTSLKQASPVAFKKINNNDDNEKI
#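 Benchmarks – high control isoproterenol alone, low control NPY with isoproterenol · Material – HEK293 Y1/CNG channel cell line · Times – dye 3 h, compound 60 min room temperature, stimulation 45 min · Probe or stimulus – NPY (25 nM), isoproterenol (1 µM), Ro 20-1724 (25 µM) · Evaluation – % inhibition of NPY effect · Signal – fluorescence, membrane potential probe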
# NPY1 pot ag: NPY-Y1 receptor potentiators or agonists, primary screen, cell-based; NPY-Y1 expressing cells, potentiator/agonist activation; activation, % at 3.6 µM; 220,000 tested, 0.37% active; AID 1304, 2008; in the data active = activation above about 33%, passing the limit was not always enough;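 note: cells stimulated with NPY at EC10 then isoproterenol at EC100; 0% = low agonist plus stimulus and 100% = saturating agonist plus stimulus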
# NPY2 pot ag: NPY-Y2 potentiators or agonists, primary screen, cell-based. cells expressing NPY-Y2, potentiator/agonist read-out. AID 1359, 2008. activation, % at 3.6 µM. 220,000 tested, 0.45% active; in the data active = activation above about 27%;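 note: cells stimulated with NPY near EC25 plus isoproterenol at EC100; 0% = vehicle plus submaximal agonist and 100% = vehicle plus saturating agonist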
# NPY Y2 blocker: NPY-Y2 receptor antagonists, primary screen, cell-based; Neuropeptide Y receptor type 2 (Homo sapiens), P49146; NPY-Y2 expressing cells, antagonist mode; inhibition, % at 2.7 µM; 140,000 tested, 0.99% active; in the data active = inhibition above about 17%;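 note: 0% = vehicle with agonist challenge and 100% = reference antagonist with challenge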
# WT yeast gro inh: growth inhibition of WT strain, primary screen, mitochondrial fusion inhibitor project, WT and mutant strains, chemical genetic. mitochondrial fusion phenotypic screen. 190,000 tested, 2.1% active. AID 1362, 2008. inhibition, % at 10 µM; in the data active = inhibition above about 58%; tested in S. cerevisiae
# NPY-Y2 pot conf: NPY-Y2 potentiators or agonists, confirmation, cell-based | shares compounds with NPY2 pot ag | cell-based NPY-Y2 potentiator/agonist assay | activation, % at 3.6 µM | 450 tested, 20% active; in the data active = activation above about 33%
# NPY-Y1 potentiator: NPY-Y1 potentiators or agonists, counter-screen for NPY-Y2 potentiator project, cell-based, fluorescence; shares compounds with NPY2 pot ag; Y1 HEK293-CNG cells, membrane potential fluorescence; activation, % at 3.6 µM; 450 tested, 20% active; AID 1651, 2009; in the data active = activation above about 45%;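 note: cells stimulated with submaximal NPY then isoproterenol with phosphodiesterase inhibitor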
# NPY-Y1 ag 2: NPY-Y1 direct agonists, selectivity assay for NPY-Y2 potentiator project, cell-based, fluorescence; HEK293 Y1-CNGC, membrane potential fluorescence, agonism; 450 tested, 37% active; AID 1702, 2009; shares compounds with NPY2 pot ag; activation, % at 3.6 µM;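 active = activation above the mean of DMSO-only control wells plus 3 SD, cut at about 18% in these data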;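 note: cells stimulated with 1 µM isoproterenol plus the PDE inhibitor Ro 20-1724; 0% = isoproterenol with DMSO and no NPY and 100% = 40 nM NPY; Y1 agonists lower the membrane potential dye signal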
# CNGC inhibitor: CNGC cAMP sensor activity inhibitors, counter-screen for NPY-Y2 potentiator project, cell-based, HEK293-CNG parental, membrane potential fluorescence. shares compounds with NPY2 pot ag. isoproterenol cAMP. inhibition, % at 3.6 µM. 450 tested, 32% active. AID 1703, 2009;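 active = inhibition above the control-well mean plus 3 SD of those wells, cut at about 22% in these data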;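 note: 0% = DMSO with isoproterenol and 100% = DMSO without isoproterenol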
# Y2 agonist ctr: NPY-Y2 direct agonists, counter-screen for NPY-Y2 potentiator project, cell-based, fluorescence; shares compounds with NPY2 pot ag; HEK293 Y2/CNGC cells, membrane potential fluorescence, agonist mode; activation, % at 3.6 µM; 450 tested, 56% active;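 active = activation above the mean of solvent-only control wells plus 3 SD, cut at about 10% in these data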;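 note: cells stimulated by isoproterenol with no NPY added so direct agonism is tested; 0% = DMSO with isoproterenol alone and 100% = NPY at EC100 plus isoproterenol; agonism lowers probe fluorescence through less cAMP and CNG channel opening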
# Active calls of the source: *; · = no result given.
SMILES,RAM inhibit,NPY-Y1 antag,NPY1 pot ag,NPY2 pot ag,NPY Y2 blocker,WT yeast gro inh,NPY-Y2 pot conf,NPY-Y1 potentiator,NPY-Y1 ag 2,CNGC inhibitor,Y2 agonist ctr
Cc1ccc([N+](=O)[O-])cc1N(CC(=O)Nc1ccc(S(=O)(=O)Nc2cccc(C(F)(F)F)c2)cc1)S(C)(=O)=O,8,-15,25,45*,-7,-2,43*,64*,58*,51*,53*
COc1ccc(Cc2noc(CN(C)Cc3ccc(-n4cccn4)cc3)n2)cc1OC,4,2,20,5,·,5,·,·,·,·,·
C=CCOn1c(=O)c(=O)n(OCc2ccccc2)c2ccccc21,1,-3,-29,-23,5,26,·,·,·,·,·
CS(=O)(=O)N1CCc2cc(-c3csc(NC(=O)Cc4cccs4)n3)ccc21,4,-10,-7,36*,4,16,-9,-27,-29,-12,-14
Cc1c(Cl)cccc1S(=O)(=O)N1CCC(C(=O)NNC(=O)C2CC2)CC1,2,-3,14,-9,·,-15,·,·,·,·,·
Cc1ccc(C(=O)NC2CCCc3ccccc32)o1 (configuration not stated),1,-10,-20,0,5,4,·,·,·,·,·
NS(=O)(=O)c1ccc(N/N=C2/CCCCC2C2CCCCC2)c([N+](=O)[O-])c1 (configuration not stated),1,2,42,39*,-4,96*,57*,61*,60*,41*,67*
N#Cc1c(-c2ccc(F)cc2)cc(-c2ccccc2)nc1SCC(=O)NCC(=O)O,·,·,15,71*,·,·,-7,-2,-5,-11,2
CC(C)C(O)(C#CCN1CCCC1)c1ccccc1 (configuration not stated),2,4,5,102*,0,2,-6,-11,-6,-4,1
NS(=O)(=O)c1ccc(NC(=S)NCCc2ccccc2)cc1,2,0,-6,17,·,-13,·,·,·,·,·
CN(C)S(=O)(=O)c1ccc(C(=O)OCC(=O)Nc2ccccc2OC(F)F)cc1,2,-1,-4,-7,0,-17,·,·,·,·,·
Cc1nc(-c2cn[nH]c2)c2cc(C)oc2n1,1,-1,11,107*,-2,-1,-8,0,-12,3,-10
CN(C)CCN(C(=O)/C=C/c1cccs1)c1nc2c(F)cc(F)cc2s1,-1,3,29,46*,2,26,94*,117*,104*,91*,105*
O=C(/C=C/c1ccc([N+](=O)[O-])cc1)NCCc1ccc(F)cc1,4,2,9,46*,·,-8,0,-2,-5,-1,9
O=[N+]([O-])c1cc(C(F)(F)F)ccc1NCCNC(=S)Nc1ccc(Cl)cc1,3,-10,28,36*,-5,-1,36*,37,39*,23*,46*
CN(C)c1cccc2c1C(=O)c1ccccc1C2=O,0,-5,17,33*,-6,14,34*,42,26*,26*,29*
CCN(CC)S(=O)(=O)c1ccc(/C=C/C(=O)OCC(=O)N(C(C)C)C(C)C)cc1,0,-1,-2,47*,·,-3,-1,9,-8,7,6
COc1ccc(Cl)cc1NS(=O)(=O)c1cc(Cl)ccc1OC,2,-6,43,33*,-2,30,24,38,29*,26*,32*
O=c1c2ccccc2nc(SCCN2CCOCC2)n1CCc1ccccc1,-1,7,-16,-15,·,23,·,·,·,·,·
CCOc1ccc(N(CC(=O)OC)S(=O)(=O)c2ccc3c(c2)n(C)c(=O)c(=O)n3C)cc1,4,1,-7,-5,0,-15,·,·,·,·,·
CC(=O)c1ccc(NC(=O)C2CCCN(C(=O)c3ccc(Cl)cc3)C2)cc1 (configuration not stated),1,-8,19,28*,·,5,32,38,29*,30*,30*
COCCN=c1scc(-c2cc(OC)ccc2OC)n1/N=C/c1c[nH]c2ccccc12,2,-13,43,33*,-3,58*,33*,49*,46*,37*,36*
CCC1=NN(C(=O)c2ccc(Br)cc2)C(O)(c2ccc(C)cc2)C1 (configuration not stated),1,4,-22,2,6,5,·,·,·,·,·
Cc1c(-n2cc(C(=O)c3cc(F)ccc3O)cc(C#N)c2=O)c(=O)n(-c2ccccc2)n1C,1,-2,-19,7,·,-1,·,·,·,·,·
COc1ccc(Cl)cc1C(=O)CSc1nnnn1C1CCCC1,4,14,-21,-3,5,5,·,·,·,·,·
O=C1c2cccc3cccc(c23)C(=O)N1CC1CCN(CC(O)COCc2ccc3c(c2)OCO3)CC1 (configuration not stated),-2,-4,7,50*,6,33,75*,90*,21*,18,65*
CC(C)C[C@H](NC(=O)c1nc[nH]c1C(=O)NC1CCN(C(=O)OC(C)(C)C)CC1)C(=O)OCc1ccccc1,4,-10,30,44*,·,45,26,46*,20*,22*,21*
Cc1ccc(NS(=O)(=O)c2cccc(C(=O)Nc3c(C)n(C)n(-c4ccccc4)c3=O)c2)cc1,·,·,-18,58*,·,·,-3,-2,-11,0,-1
Cc1cccc(NS(=O)(=O)c2cccc3nonc23)c1,2,-5,19,6,·,8,·,·,·,·,·
Cc1cc(C)cc(NC(=S)N2CCC(N(C)CC3CCCO3)CC2)c1 (configuration not stated),1,-2,12,31*,·,9,7,3,-3,5,10

# Source: PubChem
